Laboratory results published in ChEMBL document CHEMBL4028860 (PLoS One, 2017).
Active and inactive are the calls of the source. The calls are words filed in the database; no cut-off is given here.

Legend:
THP-1 = test: Cytotoxicity against human THP1 cells assessed as reduction in cell viability by CellTiterGlo assay; format: cell-based
Cyclic GMP-AMP synthase [1] = target: T1, Cyclic GMP-AMP synthase (Homo sapiens, UniProt Q8N884); test: Inhibition of cGAS in human THP1 cells assessed as reduction in salmon sperm dsDNA-induced IFN-beta expression preincubated for 1 hr followed by dsDNA stimulation for 12 hrs by luciferase reporter gene assay; format: cell-based
Cyclic GMP-AMP synthase [2] = target: T1, Cyclic GMP-AMP synthase; test: Inhibition of human cGAS (2 to 522 residues) expressed in Sf9 insect cells assessed as reduction in cGAMP level using ISD DNA as substrate in presence of ATP and GTP incubated for 1 hr followed by Cy5-labeled cGAMP addition measured after 1 hr by fluorescence polarization assay
Outline: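 Enzyme reaction uses 100 nM cGAS, 100 nM ISD DNA, 1 mM ATP and 0.3 mM GTP in Hepes/NaCl/Tween-20/MgCl2 buffer, pH 7.5, with compounds. Run 1 h at room temperature, then stopped with 50 mM EDTA. Fluorescence polarization read with 620 nm excitation.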

T1 sequence (Q8N884 whole entry, the tested form may be a part): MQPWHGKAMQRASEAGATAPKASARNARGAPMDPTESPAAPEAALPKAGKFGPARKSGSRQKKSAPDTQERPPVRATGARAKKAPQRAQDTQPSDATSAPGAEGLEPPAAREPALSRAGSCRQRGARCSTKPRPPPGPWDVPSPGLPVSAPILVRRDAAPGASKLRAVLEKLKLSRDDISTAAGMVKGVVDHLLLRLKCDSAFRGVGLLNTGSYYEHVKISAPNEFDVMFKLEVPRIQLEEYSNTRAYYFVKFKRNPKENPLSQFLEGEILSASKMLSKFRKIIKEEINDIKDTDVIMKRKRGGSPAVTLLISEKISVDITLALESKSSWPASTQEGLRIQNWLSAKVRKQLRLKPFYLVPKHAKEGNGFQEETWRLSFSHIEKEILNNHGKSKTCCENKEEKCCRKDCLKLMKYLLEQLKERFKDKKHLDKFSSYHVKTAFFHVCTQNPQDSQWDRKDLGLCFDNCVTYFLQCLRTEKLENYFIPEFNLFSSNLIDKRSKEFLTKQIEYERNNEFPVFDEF

Compound | inhibition (Cyclic GMP-AMP synthase [1]) | IC50 (Cyclic GMP-AMP synthase [2]) | Activity (THP-1)
O=C(N[C@H]1CCCC[C@H]1C(=O)O)c1cnn2c(O)cc(-c3ccccc3)nc12 | – | – | Non-Toxic
Oc1cc(-c2ccccc2)nc2nnnn12 | – | 78 µM | –
O=C(NCCCNc1nc(Nc2cccc(NC(=O)N3CCCC3)c2)ncc1I)c1cccs1 [BX-795] | – | – | Non-Toxic

Now from value to compound, other results behind:

inhibition (Cyclic GMP-AMP synthase [1]) | IC50 (Cyclic GMP-AMP synthase [2]) | Compound | Activity (THP-1)
inactive | – | O=C(O)CNC(=O)c1cnn2c(O)cc(-c3ccccc3)nc12 | Non-Toxic
inactive | – | O=C(NCCO)c1cnn2c(O)cc(-c3ccccc3)nc12 | Non-Toxic
inactive | – | C[C@@H](CO)NC(=O)c1cnn2c(O)cc(-c3ccccc3)nc12 | Non-Toxic
